Results: ChEMBL document CHEMBL2029288, “Coumarin-trioxane hybrids: synthesis and evaluation as a new class of antimalarial scaffolds” (Bioorg Med Chem Lett, 2012)
≈ marks a conversion by molar mass, not a printed value.

Tested on: Plasmodium yoelii nigeriensis
Experiment: Antimalarial activity against multi drug-resistant Plasmodium yoelii nigeriensis infected in Swiss mouse assessed as suppression in parasitemia at 96 mg/kg, po on day 4
Type: functional
Details: not given
Method in brief: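 Peters's 4-day suppressive test in Swiss mice infected with P. yoelii nigeriensis. Compound given orally at 96 mg/kg/day for 4 days; parasitaemia suppression scored on day 4.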

| SMILES | Activity |
| --- | --- |
| C=C(c1ccc(C)cc1)C1COC(c2cc(C)c3oc(=O)c(C(=O)OCC)cc3c2)OO1 (centres undefined) | 41.14% |

Tested on: Plasmodium falciparum
Experiment: Antimalarial activity against chloroquine-sensitive Plasmodium falciparum 3D7 after 72 hrs by MSF assay
Type: functional, organism-based
Details: 3D7, 72 h
Method in brief: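 Parasites in 1% cell suspension at 0.8–1% initial parasitaemia, exposed to compounds in duplicate wells for 72 h at 37 °C under 5% CO2 in air. SYBR Green-I then added for 1 h at 37 °C; fluorescence read at excitation 485 ± 20 nm, emission 530 ± 20 nm. Signal expressed as percent of untreated controls; IC50 by logit regression. Chloroquine standard.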

| SMILES | IC50 |
| --- | --- |
| C=C(c1ccc(C)cc1)C1COC(c2cc(C)c3oc(=O)c(C(=O)OC)cc3c2)OO1 (centres undefined) | 0.361 µg/mL (≈ 0.853 µM) |
| C=C(c1ccc(C)cc1)C1COC(c2cc(C)c3oc(=O)c(C(=O)OCC)cc3c2)OO1 (centres undefined) | 0.262 µg/mL (≈ 0.601 µM) |
| C=C(c1ccc(C)cc1)C1COC(c2cc(C(C)CC)c3oc(=O)c(C(=O)OC)cc3c2)OO1 (centres undefined) | 0.132 µg/mL (≈ 0.284 µM) |
| C=C(c1ccc(C)cc1)C1COC(c2cc(C(C)CC)c3oc(=O)c(C(=O)OCC)cc3c2)OO1 (centres undefined) | 0.0393 µg/mL (≈ 0.0821 µM) |
| C=C(c1ccc(Br)cc1)C1COC(c2cc(C)c3oc(=O)c(C(=O)OC)cc3c2)OO1 (centres undefined) | 0.306 µg/mL (≈ 0.628 µM) |
| C=C(c1ccc(Br)cc1)C1COC(c2cc(C)c3oc(=O)c(C(=O)OCC)cc3c2)OO1 (centres undefined) | 0.246 µg/mL (≈ 0.49 µM) |
| C=C(c1ccc(Br)cc1)C1COC(c2cc(C(C)CC)c3oc(=O)c(C(=O)OC)cc3c2)OO1 (centres undefined) | 0.076 µg/mL (≈ 0.144 µM) |
| C=C(c1ccc(Br)cc1)C1COC(c2cc(C(C)CC)c3oc(=O)c(C(=O)OCC)cc3c2)OO1 (centres undefined) | 0.11 µg/mL (≈ 0.203 µM) |
| C=C(c1ccc(F)cc1)C1COC(c2cc(C)c3oc(=O)c(C(=O)OC)cc3c2)OO1 (centres undefined) | > 0.5 µg/mL |
| C=C(c1ccc(F)cc1)C1COC(c2cc(C)c3oc(=O)c(C(=O)OCC)cc3c2)OO1 (centres undefined) | > 0.5 µg/mL |
| C=C(c1ccc(F)cc1)C1COC(c2cc(C(C)CC)c3oc(=O)c(C(=O)OC)cc3c2)OO1 (centres undefined) | 0.203 µg/mL (≈ 0.433 µM) |
| C=C(c1ccc(F)cc1)C1COC(c2cc(C(C)CC)c3oc(=O)c(C(=O)OCC)cc3c2)OO1 (centres undefined) | 0.117 µg/mL (≈ 0.242 µM) |
| CO[C@H]1O[C@@H]2O[C@@]3(C)CC[C@H]4[C@H](C)CC[C@@H]([C@H]1C)[C@@]24OO3 [ARTEMETHER] | 0.0004 µg/mL (≈ 0.00134 µM) |
